From ChEMBL document CHEMBL1132299, “Phosphinic pseudo-tripeptides as potent inhibitors of matrix metalloproteinases: a structure-activity study” (J Med Chem, 1999) come the findings set out here.

Test [1] concerns the target T1, Matrix metalloproteinase-9 (Homo sapiens, UniProt P14780). Briefly: Inhibition of Matrix metalloprotease-9, gelatinase-B at 2 uM.
For test [2], the target named is T2, Matrilysin (Homo sapiens) (UniProt P09237).
T2 sequence (whole entry): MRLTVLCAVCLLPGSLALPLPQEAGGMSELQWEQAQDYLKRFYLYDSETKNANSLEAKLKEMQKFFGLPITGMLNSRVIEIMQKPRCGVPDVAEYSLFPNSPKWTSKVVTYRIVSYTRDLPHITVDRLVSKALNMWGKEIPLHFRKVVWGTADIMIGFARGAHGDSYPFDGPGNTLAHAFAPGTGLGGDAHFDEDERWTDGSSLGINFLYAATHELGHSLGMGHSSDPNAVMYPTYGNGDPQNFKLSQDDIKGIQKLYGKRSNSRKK
As to the kind of experiment: In vitro inhibition of MMP-7 at 2 uM.

Test [3] has as its target T3, 72 kDa type IV collagenase (Homo sapiens, UniProt P08253). Briefly: Inhibition of MMP-2 gelatinase-A at 2 uM.
Target sequence in this assay (P08253 110-660 limits assumed): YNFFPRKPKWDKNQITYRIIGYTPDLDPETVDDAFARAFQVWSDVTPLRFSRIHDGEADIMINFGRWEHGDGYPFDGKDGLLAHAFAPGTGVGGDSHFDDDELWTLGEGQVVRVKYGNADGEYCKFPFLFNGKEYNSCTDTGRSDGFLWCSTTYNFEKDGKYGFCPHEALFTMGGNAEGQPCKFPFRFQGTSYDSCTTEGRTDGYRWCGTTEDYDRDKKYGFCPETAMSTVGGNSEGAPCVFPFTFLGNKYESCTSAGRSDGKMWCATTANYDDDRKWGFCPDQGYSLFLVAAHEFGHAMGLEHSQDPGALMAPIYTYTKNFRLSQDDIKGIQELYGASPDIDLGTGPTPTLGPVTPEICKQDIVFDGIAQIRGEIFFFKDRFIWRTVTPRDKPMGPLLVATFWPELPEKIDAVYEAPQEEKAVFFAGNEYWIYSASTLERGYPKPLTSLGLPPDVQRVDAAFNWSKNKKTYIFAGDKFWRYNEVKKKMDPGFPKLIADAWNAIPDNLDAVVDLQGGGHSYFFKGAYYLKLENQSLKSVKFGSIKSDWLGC
Test [4] has as its target T4, Neutrophil collagenase (Homo sapiens, UniProt P22894). As to the kind of experiment: Compound was tested for its binding affinity against MMP-8 HNC at 1 uM.
Target sequence in this assay (P22894 101-467 limits assumed): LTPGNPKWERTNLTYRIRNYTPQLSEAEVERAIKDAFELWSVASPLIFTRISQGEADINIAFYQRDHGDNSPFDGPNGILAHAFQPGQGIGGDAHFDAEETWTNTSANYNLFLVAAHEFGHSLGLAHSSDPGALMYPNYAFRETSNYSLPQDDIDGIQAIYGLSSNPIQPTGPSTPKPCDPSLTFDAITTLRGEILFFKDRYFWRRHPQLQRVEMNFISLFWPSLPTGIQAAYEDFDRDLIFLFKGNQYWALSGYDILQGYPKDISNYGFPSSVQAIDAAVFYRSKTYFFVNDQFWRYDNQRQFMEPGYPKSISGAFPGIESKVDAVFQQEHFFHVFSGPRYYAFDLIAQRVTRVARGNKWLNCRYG
Test [5] addresses T5, Stromelysin-3 (Mus musculus) (UniProt Q02853).
T5 sequence (whole entry): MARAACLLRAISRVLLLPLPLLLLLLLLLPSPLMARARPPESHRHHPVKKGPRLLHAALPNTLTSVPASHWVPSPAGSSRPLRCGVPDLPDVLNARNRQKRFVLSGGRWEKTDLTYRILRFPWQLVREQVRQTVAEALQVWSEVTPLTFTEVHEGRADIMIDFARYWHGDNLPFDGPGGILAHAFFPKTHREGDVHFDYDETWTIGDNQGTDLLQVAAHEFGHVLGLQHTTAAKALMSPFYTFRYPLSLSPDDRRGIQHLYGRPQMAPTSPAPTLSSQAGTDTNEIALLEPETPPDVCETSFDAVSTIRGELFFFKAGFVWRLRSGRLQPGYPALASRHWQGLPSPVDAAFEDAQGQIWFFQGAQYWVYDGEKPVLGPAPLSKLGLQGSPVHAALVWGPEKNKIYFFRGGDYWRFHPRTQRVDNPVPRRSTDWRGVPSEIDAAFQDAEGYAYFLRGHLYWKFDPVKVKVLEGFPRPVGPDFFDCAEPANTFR
The following applies: Homo sapiens; 1 uM.

The target in test [6] is T6, Interstitial collagenase (Homo sapiens) (UniProt P03956).
T6 sequence (whole entry): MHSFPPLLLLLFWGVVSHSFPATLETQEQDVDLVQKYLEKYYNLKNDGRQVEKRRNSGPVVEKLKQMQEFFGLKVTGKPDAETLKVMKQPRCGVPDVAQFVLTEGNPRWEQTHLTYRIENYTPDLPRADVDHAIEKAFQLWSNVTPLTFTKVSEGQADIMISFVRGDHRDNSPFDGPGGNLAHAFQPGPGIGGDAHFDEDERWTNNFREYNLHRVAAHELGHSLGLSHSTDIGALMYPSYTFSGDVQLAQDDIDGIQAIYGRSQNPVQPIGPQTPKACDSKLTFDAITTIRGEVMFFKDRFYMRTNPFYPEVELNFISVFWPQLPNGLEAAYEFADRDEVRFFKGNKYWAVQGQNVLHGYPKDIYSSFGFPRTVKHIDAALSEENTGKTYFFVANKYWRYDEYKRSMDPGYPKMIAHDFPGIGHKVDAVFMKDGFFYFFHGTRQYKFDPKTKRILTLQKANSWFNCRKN
Briefly: In vitro inhibition of MMP-1 at 2 uM.

In test [7] the target is T7, Matrix metalloproteinase-14 (Homo sapiens, UniProt P50281). Briefly: Inhibition of MMP-14 membrane-type-MMP at 10 uM. In outline: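 Human MMP-14 catalytic domain, expressed in E. coli BL21 DE3 pLysS. Assay in 50 mM Tris/HCl pH 6.8 with 10 mM CaCl2 at 25 °C, using 0.2–5 nM enzyme and 6 μM Mca-Pro-Leu-Gly-Leu-Dpa-Ala-Arg-NH2. Reaction started by adding substrate; fluorescence read at 400 nm (ex 340 nm) over 30 min. Time-dependent inhibitors were preincubated with enzyme for at least 1 h. Percent inhibition from triplicates.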

The next test has as its target T8, Matrilysin (Homo sapiens, UniProt P09237).
T8 sequence (P09237 whole entry): T2 sequence (whole entry)
Briefly: Inhibition of Matrix metalloprotease-7 Matrilysin. In outline:
(§1)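 Catalytic domains of human MMP-14 and MMP-7 were expressed in E. coli BL21 DE3 pLysS. Buffer 50 mM Tris/HCl pH 6.8, 10 mM CaCl2, 25 °C; 0.2–5 nM enzyme; 6 µM Mca-Pro-Leu-Gly-Leu-Dpa-Ala-Arg-NH2 read by fluorescence (ex 340, em 400 nm) for 30 min. Km: MMP-14 21, MMP-7 67 µM. Five inhibitor concentrations in triplicate; Ki by Horovitz–Levitski method.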

A further test addresses T9, Stromelysin-3 (Mus musculus, UniProt Q02853).
T9 sequence (Q02853 whole entry): T5 sequence (whole entry)
Briefly: Binding affinity against matrix metalloprotease-11. In short, it runs like this:
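Mouse MMP-11 catalytic domain from E. coli BL21 DE3 pLysS, assayed in stirred quartz cuvettes in 50 mM Tris/HCl pH 6.8, 10 mM CaCl2 at 25 °C. Substrate was Mca-Pro-Leu-Ala-Cys(OMeBn)-Trp-Ala-Arg-Dpa-NH2 (Km 0.2 µM), with fluorescence read-out. Percent inhibition was measured in triplicate at five concentrations (20–80% range), and Ki was derived by the Horovitz–Levitski method.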

For test [8], the target named is T3, 72 kDa type IV collagenase. As to the kind of experiment: Binding affinity against matrix metalloprotease-2 (gelatinase-A). In outline:
(§2)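 Full-length human pro-MMP-2, -9 and -8 were expressed in NSO myeloma cells and activated with 4-aminophenylmercuric acetate just before use. Run at 25 °C in 50 mM Tris/HCl pH 6.8, 10 mM CaCl2, with 0.2–5 nM enzyme and 6 µM Mca-Pro-Leu-Gly-Leu-Dpa-Ala-Arg-NH2; fluorescence 340/400 nm, 30 min. Km: MMP-2 49, MMP-9 14, MMP-8 61 µM. Triplicate, five inhibitor levels; Ki by Horovitz–Levitski.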
Target sequence in this assay (P08253 whole entry): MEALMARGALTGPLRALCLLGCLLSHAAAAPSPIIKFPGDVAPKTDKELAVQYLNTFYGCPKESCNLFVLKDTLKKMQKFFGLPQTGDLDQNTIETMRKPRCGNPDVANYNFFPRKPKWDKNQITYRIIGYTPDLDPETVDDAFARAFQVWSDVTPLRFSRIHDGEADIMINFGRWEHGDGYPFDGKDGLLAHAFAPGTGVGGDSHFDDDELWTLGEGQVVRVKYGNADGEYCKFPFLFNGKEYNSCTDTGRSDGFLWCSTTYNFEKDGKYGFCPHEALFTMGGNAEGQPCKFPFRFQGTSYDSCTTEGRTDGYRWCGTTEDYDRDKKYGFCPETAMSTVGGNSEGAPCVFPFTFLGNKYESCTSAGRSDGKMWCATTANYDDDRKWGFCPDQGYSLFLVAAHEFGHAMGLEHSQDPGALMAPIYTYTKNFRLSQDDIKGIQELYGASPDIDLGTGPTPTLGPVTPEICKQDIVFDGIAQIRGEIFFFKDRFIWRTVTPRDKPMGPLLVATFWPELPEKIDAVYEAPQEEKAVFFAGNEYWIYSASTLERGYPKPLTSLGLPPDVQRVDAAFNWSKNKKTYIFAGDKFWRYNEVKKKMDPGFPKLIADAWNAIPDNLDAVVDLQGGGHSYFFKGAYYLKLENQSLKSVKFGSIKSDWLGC

For test [9], the target named is T7, Matrix metalloproteinase-14. Briefly: Binding affinity against matrix metalloprotease-14 MTI-MMP. In short, it runs like this: as §1
The target in test [10] is T1, Matrix metalloproteinase-9. Briefly: Binding affinity against matrix metalloprotease-9 (gelatinase-B). In short, it runs like this: as §2
The target in test [11] is T4, Neutrophil collagenase. Briefly: Inhibition of matrix metalloprotease-8. In short, it runs like this:
as §2
Target sequence in this assay (P22894 whole entry): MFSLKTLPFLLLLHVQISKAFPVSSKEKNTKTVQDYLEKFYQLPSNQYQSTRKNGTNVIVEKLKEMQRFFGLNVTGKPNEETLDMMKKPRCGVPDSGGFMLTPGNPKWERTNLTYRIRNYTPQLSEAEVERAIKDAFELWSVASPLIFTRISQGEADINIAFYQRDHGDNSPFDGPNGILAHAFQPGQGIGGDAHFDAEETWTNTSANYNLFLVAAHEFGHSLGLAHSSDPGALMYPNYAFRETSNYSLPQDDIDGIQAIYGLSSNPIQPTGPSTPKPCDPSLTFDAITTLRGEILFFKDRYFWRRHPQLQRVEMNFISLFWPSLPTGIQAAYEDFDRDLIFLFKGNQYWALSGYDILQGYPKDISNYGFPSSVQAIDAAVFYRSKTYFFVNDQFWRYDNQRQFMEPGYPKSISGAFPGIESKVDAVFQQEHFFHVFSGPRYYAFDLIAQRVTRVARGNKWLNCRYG

A word on the inhibition: it is the share of the control response that was lost under treatment. Read a high inhibition as a strong effect. As usually defined, the Ki is a measure of affinity in units of concentration, obtained from inhibition or displacement. Higher therefore signals a looser hold on the target.

T1 sequence (P14780 whole entry): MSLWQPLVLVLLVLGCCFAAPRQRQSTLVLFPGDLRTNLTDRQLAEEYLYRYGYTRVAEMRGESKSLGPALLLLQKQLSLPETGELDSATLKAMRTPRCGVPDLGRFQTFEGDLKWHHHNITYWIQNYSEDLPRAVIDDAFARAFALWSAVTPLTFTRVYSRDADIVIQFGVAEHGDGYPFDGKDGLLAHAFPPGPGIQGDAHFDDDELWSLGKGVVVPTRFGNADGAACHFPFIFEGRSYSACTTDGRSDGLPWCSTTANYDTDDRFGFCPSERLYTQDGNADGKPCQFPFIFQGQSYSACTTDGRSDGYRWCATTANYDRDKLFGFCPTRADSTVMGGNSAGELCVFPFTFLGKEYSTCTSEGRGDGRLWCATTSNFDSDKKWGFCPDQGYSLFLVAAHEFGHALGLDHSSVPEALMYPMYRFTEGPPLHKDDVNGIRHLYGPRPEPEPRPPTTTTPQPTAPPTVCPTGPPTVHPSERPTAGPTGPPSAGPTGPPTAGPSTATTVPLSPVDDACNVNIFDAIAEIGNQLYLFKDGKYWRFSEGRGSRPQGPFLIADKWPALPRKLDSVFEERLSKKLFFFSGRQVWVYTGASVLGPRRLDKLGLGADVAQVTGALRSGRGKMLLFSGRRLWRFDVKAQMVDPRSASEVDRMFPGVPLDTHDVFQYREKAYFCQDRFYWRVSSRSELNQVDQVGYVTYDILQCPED

`NC(=O)[C@H](Cc1c[nH]c2ccccc12)NC(=O)C(CCCc1ccccc1)CP(=O)(O)C(Cc1ccccc1)NC(=O)OCc1ccccc1` (some centres undefined): the inhibition is 14% in test [1]; 0% in [2]; 6% in test [3]; 2% at Neutrophil collagenase [4]; 1% in test [5]; 0% in [6].

As to `CC(CP(=O)(O)C(Cc1ccccc1)NC(=O)OCc1ccccc1)C(=O)NC(Cc1c[nH]c2ccccc12)C(N)=O` (centres undefined), the inhibition came out at 0% in [1]; 0% in [7]; 0% in test [2]; 0% in test [3]; 9% at Neutrophil collagenase [4]; 20% in test [6].

On to `NC(=O)C(Cc1c[nH]c2ccccc12)NC(=O)C(CCc1ccc2ccccc2c1)CP(=O)(O)C(Cc1ccccc1)NC(=O)OCc1ccccc1` (centres undefined), for which the Ki at Matrilysin amounted to 2100 nM; on Stromelysin-3, 12 nM; in test [8], 30 nM; in [9], 125 nM; in test [10], 55 nM; on Neutrophil collagenase [11], 34 nM. The compound also yielded an inhibition in test [6] of 0%.

As to `CC(NC(=O)OCc1ccccc1)P(=O)(O)CC(COCc1ccccc1)C(=O)NC(Cc1c[nH]c2ccccc12)C(N)=O` (centres undefined), the inhibition worked out at 1% in test [2] and 15% in test [6].

Take `NC(=O)C(Cc1c[nH]c2ccccc12)NC(=O)C(CCc1ccccc1)CP(=O)(O)C(Cc1ccccc1)NC(=O)OCc1ccccc1` (centres undefined): the inhibition in test [2] was found to be 7%; in test [6], 10%.

For the compound `CC(=O)NC(Cc1ccccc1)P(=O)(O)CC(CCCc1ccccc1)C(=O)NC(Cc1c[nH]c2ccccc12)C(N)=O` (centres undefined), the values for the inhibition in test [2] and in [6] were 28% and 43%, respectively.

Take `NC(=O)C(Cc1c[nH]c2ccccc12)NC(=O)C(CCCc1ccccc1)CP(=O)(O)C(Cc1ccccc1)NC(=O)c1cc2cc(Cl)cc(Cl)c2oc1=O` (centres undefined): the inhibitory constant (Ki) at Stromelysin-3 was 5 nM; in [8] it was 100 nM; in [9] it was 217 nM; in test [10], 110 nM; at Neutrophil collagenase [11] it was 17 nM. Also, the results for the inhibition in test [2] and in test [6] were 52% and 62%, respectively.

Consider `NC(=O)C(Cc1c[nH]c2ccccc12)NC(=O)C(CCCc1ccccc1)CP(=O)(O)C(Cc1ccccc1)NC(=O)CNc1cc(Cl)ccc1O` (centres undefined), for which the inhibition constant (Ki) at Stromelysin-3 came to 10 nM; in test [8], 30 nM; in test [9], 63 nM; in test [10], 34 nM; on Neutrophil collagenase [11] it was 7.5 nM. Besides, the inhibition is 65% in test [2] and 72% in test [6].

`COc1ccc(CSCC(CP(=O)(O)C(Cc2ccccc2)NC(=O)OCc2ccccc2)C(=O)NC(Cc2c[nH]c3ccccc23)C(N)=O)cc1` (centres undefined): the inhibitory constant (Ki) at Stromelysin-3 came out at 2 nM; in test [8], 6 nM; in [9], 22 nM; in test [10] it was 3 nM; on Neutrophil collagenase [11], 0.7 nM. Further, the inhibition in test [2] is 20%; in test [6], 13%.

On to `NC(=O)C(Cc1c[nH]c2ccccc12)NC(=O)C(CCCCc1ccccc1)CP(=O)(O)C(Cc1ccccc1)NC(=O)OCc1ccccc1` (centres undefined), for which the Ki on Stromelysin-3 turned out to be 33 nM; in [8], 145 nM; in test [9], 580 nM; in test [10], 70 nM; on Neutrophil collagenase [11], 4.3 nM. Also, the inhibition in test [2] was determined as 7%; in [6], 5%.

Turning to `CCCCCCCC(CP(=O)(O)C(Cc1ccccc1)NC(=O)OCc1ccccc1)C(=O)NC(Cc1c[nH]c2ccccc12)C(N)=O` (centres undefined), the Ki at Stromelysin-3 worked out at 34 nM; in test [8], 75 nM; in test [9], 271 nM; in test [10], 30 nM; at Neutrophil collagenase [11] it was 6 nM. Further, the inhibition worked out at 4% in test [2] and 27% in [6].

On to `CC(NC(=O)OCc1ccccc1)P(=O)(O)CC(CCc1ccccc1)C(=O)NC(Cc1c[nH]c2ccccc12)C(N)=O` (centres undefined), for which the inhibition in [2] is 3%; in test [6] it was 23%.

As to `CC(NC(=O)OCc1ccccc1)P(=O)(O)CC(Cc1ccccc1)C(=O)NC(Cc1c[nH]c2ccccc12)C(N)=O` (centres undefined), the inhibition amounted to 8% in [2] and 24% in test [6].

Turning to `CC(NC(=O)OCc1ccccc1)P(=O)(O)CC(CCCc1ccccc1)C(=O)NC(Cc1c[nH]c2ccccc12)C(N)=O` (centres undefined), the inhibition in test [2] turned out to be 4%; in test [6], 30%.

Turning to `NC(=O)C(Cc1c[nH]c2ccccc12)NC(=O)C(COCc1ccccc1)CP(=O)(O)C(Cc1ccccc1)NC(=O)OCc1ccccc1` (centres undefined), the inhibition in test [2] came to 3%; in test [6], 9%.

Take `NC(=O)[C@@H](Cc1c[nH]c2ccccc12)NC(=O)C(CCCc1ccccc1)CP(=O)(O)C(Cc1ccccc1)NC(=O)OCc1ccccc1` (some centres undefined): the Ki was determined as 5 nM on Stromelysin-3; 20 nM in test [8]; 105 nM in test [9]; 10 nM in test [10]; 2.5 nM at Neutrophil collagenase [11]. In addition, the inhibition was determined as 8% in [2] and 23% in [6].

With `NC(=O)C(Cc1c[nH]c2ccccc12)NC(=O)C(CCCc1ccccc1)CP(=O)(O)C(Cc1ccccc1)NC(=O)CNc1ccccc1` (centres undefined), the inhibitory constant (Ki) at Stromelysin-3 came to 15 nM; in [8], 17 nM; in [9] it was 73 nM; in test [10] it was 6 nM; on Neutrophil collagenase [11], 4.5 nM. Moreover, the inhibition in test [2] came out at 28%; in test [6], 49%.

As to `NC(=O)C(Cc1c[nH]c2ccccc12)NC(=O)C(CCCc1ccccc1)CP(=O)(O)C(Cc1ccccc1)NC(=O)COCc1ccccc1` (centres undefined), the inhibition in test [2] came to 52%; in [6], 43%.

On to `CC(C)CC(CP(=O)(O)C(Cc1ccccc1)NC(=O)OCc1ccccc1)C(=O)NC(Cc1c[nH]c2ccccc12)C(N)=O` (centres undefined), for which the Ki was found to be 210 nM on Matrilysin; 22 nM at Stromelysin-3; 202 nM in test [8]; 192 nM in test [9]; 65 nM in test [10]; 40 nM on Neutrophil collagenase [11]. The compound further had an inhibition in test [6] of 45%.

Regarding `CC(NC(=O)OCc1ccccc1)P(=O)(O)CC(CSCc1ccccc1)C(=O)NC(Cc1c[nH]c2ccccc12)C(N)=O` (centres undefined), the inhibition was determined as 2% in test [2] and 45% in test [6]. This compound registered a Ki at Neutrophil collagenase [11] below 0.5 nM.
